Source: ChEMBL document CHEMBL1140866, “New pyrazoline bearing 4(3H)-quinazolinone inhibitors of monoamine oxidase: synthesis, biological evaluation, and structural determinants of MAO-A and MAO-B selectivity” (Bioorg Med Chem, 2009)

Legend:
Mus musculus [1] = test: Anxiolytic activity in albino mouse assessed as time spent on closed arm at 100 mg/kg, ip by plus-maze test; format: functional; design: unit not given here; details: route intraperitoneal
Summary of the method: (§1)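 Mice given compounds i.p. at 100 mg/kg in DMSO/water (1:4), about 0.1 mL, 1 h before testing; controls got 0.1 mL vehicle; n = 7–8. Housed eight per cage, 20 ± 2 °C, 12 h light/dark. Each animal did the plus-maze first, then forced swim.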

Mus musculus [2] = test: Antidepressant activity in albino mouse assessed as immobility time at 100 mg/kg, ip by forced swim test; format: functional; details: route intraperitoneal; summary of the method: as §1
Mus musculus [3] = test: Anxiolytic activity in albino mouse assessed as total number of entries into arms at 100 mg/kg, ip by plus-maze test; format: functional; details: route intraperitoneal; summary of the method: as §1
[4] = biological target: T1, Amine oxidase [flavin-containing] A (Rattus norvegicus, UniProt P21396); test: Inhibition of MAO-A in rat liver homogenate after 60 mins by Lineweaver-Burke plot; format: tissue-based; details: for Activity: rat, 1 h, TDE = time-dependent effect
T1 sequence (P21396 whole entry): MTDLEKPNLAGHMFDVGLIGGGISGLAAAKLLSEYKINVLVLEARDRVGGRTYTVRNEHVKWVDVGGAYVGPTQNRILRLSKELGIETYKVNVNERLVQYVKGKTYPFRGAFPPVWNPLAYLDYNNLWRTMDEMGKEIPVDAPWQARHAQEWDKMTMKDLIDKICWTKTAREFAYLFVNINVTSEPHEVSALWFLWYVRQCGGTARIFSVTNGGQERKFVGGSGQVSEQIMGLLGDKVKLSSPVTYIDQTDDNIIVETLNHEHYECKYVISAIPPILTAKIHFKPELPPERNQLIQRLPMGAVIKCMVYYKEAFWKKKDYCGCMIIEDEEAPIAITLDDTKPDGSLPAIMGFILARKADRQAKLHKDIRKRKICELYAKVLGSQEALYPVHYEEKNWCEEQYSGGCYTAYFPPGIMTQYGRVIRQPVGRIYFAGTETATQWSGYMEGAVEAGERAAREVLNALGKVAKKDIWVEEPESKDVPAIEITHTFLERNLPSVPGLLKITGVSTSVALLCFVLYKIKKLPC

[5] = biological target: T1, Amine oxidase [flavin-containing] A; test: Inhibition of MAO-A in rat liver homogenate after 60 mins by residual activity plot; format: tissue-based
[6] = biological target: T2, Amine oxidase [flavin-containing] B (Rattus norvegicus, UniProt P19643); test: Inhibition of MAO-B in rat liver homogenate after 60 mins by residual activity plot; format: tissue-based
T2 sequence (P19643 whole entry): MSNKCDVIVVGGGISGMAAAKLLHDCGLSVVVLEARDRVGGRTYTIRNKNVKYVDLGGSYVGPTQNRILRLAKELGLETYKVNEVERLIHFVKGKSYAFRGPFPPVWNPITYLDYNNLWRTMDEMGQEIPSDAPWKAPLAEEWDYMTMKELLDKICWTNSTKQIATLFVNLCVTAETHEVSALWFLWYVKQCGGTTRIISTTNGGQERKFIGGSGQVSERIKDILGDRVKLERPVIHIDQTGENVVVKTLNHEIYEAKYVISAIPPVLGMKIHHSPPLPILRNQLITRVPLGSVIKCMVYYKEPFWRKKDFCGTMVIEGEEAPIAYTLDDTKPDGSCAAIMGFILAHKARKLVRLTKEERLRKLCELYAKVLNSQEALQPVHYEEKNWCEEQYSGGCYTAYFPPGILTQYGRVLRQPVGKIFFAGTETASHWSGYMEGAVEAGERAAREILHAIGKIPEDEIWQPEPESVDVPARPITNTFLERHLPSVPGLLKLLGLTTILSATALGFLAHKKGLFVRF

[7] = biological target: T2, Amine oxidase [flavin-containing] B; test: Inhibition of MAO-B in rat liver homogenate after 60 mins by Lineweaver-Burke plot; format: tissue-based; details: for Activity: rat, 1 h, TDE = time-dependent effect

SMILES | Activity (Mus musculus [1]) | Activity (Mus musculus [2]) [%] | arm entries (Mus musculus [3]) [entries] | Ki [4] [µM] | Activity [4] | IC50 [5] [µM] | IC50 [6] [µM] | Ki [7] [µM] | Activity [7]
Cn1c(N/N=C(/C=C/c2cccc(Cl)c2)c2ccccc2)nc2ccccc2c1=O | 246.87 | 54.57 | 3.15 | 5.1 | tde | 468 | 1.15 | 0.16 | tde
Cn1c(N/N=C(/C=C/c2ccco2)c2ccc(Cl)cc2)nc2ccccc2c1=O | 219.5 | 67.88 | 6.75 | 80.1 | tde | 31.6 | 400 | 125 | tde
COc1ccc(C(/C=C/c2ccco2)=N\Nc2nc3ccccc3c(=O)n2C)cc1 | 237.25 | 80.38 | 4.63 | 70.3 | tde | 34.2 | 419 | 90.5 | tde
Cc1ccc(/C=C/C(=N/Nc2nc3ccccc3c(=O)n2C)c2ccccc2)cc1 | 216.12 | 79.25 | 6.37 | 30.2 | tde | 30.5 | 470 | 64.6 | tde
Cc1ccc(C2=NN(c3nc4ccccc4c(=O)n3C)C(c3cccs3)C2)cc1 (stereo unspecified) | 188.14 | 74.14 | 5.14 | 130 | tde | 415 | 70.8 | 90.7 | tde
CCOc1ccc(/C=C/C(=N/Nc2nc3ccccc3c(=O)n2C)c2ccccc2)cc1 | 218.88 | 90.23 | 5.75 | 80.1 | tde | 29 | 429 | 30.6 | tde
COc1ccc(/C=C/C(=N/Nc2nc3ccccc3c(=O)n2C)c2ccccc2)cc1 | 225.38 | 86.75 | 4.5 | 1.15 | tde | 9.05 | 399 | 10.6 | tde
COc1ccc(/C=C/C(=N/Nc2nc3ccccc3c(=O)n2C)c2ccccc2)cc1OC | 209.63 | 130.57 | 5.63 | 90.7 | tde | 68 | 470 | 65.1 | tde
COc1ccc(C2=NN(c3nc4ccccc4c(=O)n3C)C(c3ccco3)C2)cc1 (stereo unspecified) | 226 | 69 | 5.57 | 6.8 | tde | 418 | 2.03 | 1.48 | tde
Cn1c(=S)[nH]c2ccccc2c1=O | – | – | – | 30.2 | tde | 3.42 | 120 | 78.3 | tde
Cn1c(N2N=C(c3ccc(Cl)cc3)CC2c2cccs2)nc2ccccc2c1=O (stereo unspecified) | 244.5 | 61.83 | 2.29 | 65.3 | tde | 420 | 27.6 | 25.6 | tde
Cc1ccc(C2=NN(c3nc4ccccc4c(=O)n3C)C(c3ccco3)C2)cc1 (stereo unspecified) | 208.57 | 64 | 9 | 140 | tde | 410 | 77.1 | 88.6 | tde
Cn1c(N2N=C(c3ccccc3)CC2c2ccc(Cl)cc2)nc2ccccc2c1=O (stereo unspecified) | 154.75 | 42.37 | 4.12 | 2.7 | tde | 3.7 | 416 | 18.4 | tde
Cn1c(N2N=C(c3ccccc3)CC2c2cccc(Cl)c2)nc2ccccc2c1=O (stereo unspecified) | 218.25 | 26.25 | 3.75 | 0.9 | tde | 1.02 | 400 | 5.8 | tde
Cn1c(N2N=C(c3ccc(Cl)cc3)CC2c2ccco2)nc2ccccc2c1=O (stereo unspecified) | 204 | 74 | 4.86 | 28.7 | tde | 450 | 7.22 | 9.25 | tde
Cc1ccc(C(/C=C/c2cccs2)=N\Nc2nc3ccccc3c(=O)n2C)cc1 | 204.71 | 65.57 | 5.57 | 190 | tde | 33.2 | 419 | 188 | tde
Cn1c(N/N=C(/C=C/c2cccs2)c2ccc(Cl)cc2)nc2ccccc2c1=O | 162.17 | 50.39 | 8.5 | 28.2 | tde | 28 | 416 | 69.1 | tde
COc1ccc(C(/C=C/c2cccs2)=N\Nc2nc3ccccc3c(=O)n2C)cc1 | 206.29 | 49.29 | 8 | 185 | tde | 27.2 | 299 | 184 | tde
Cn1c(NN)nc2ccccc2c1=O | – | – | – | 25.2 | tde | 37.4 | 21.2 | 18.6 | tde
Cc1ccc(C(/C=C/c2ccco2)=N\Nc2nc3ccccc3c(=O)n2C)cc1 | 238.67 | 82.43 | 5.14 | 181 | tde | 90.8 | 320 | 179 | tde
Cn1c(N/N=C(/C=C/c2ccccc2)c2ccccc2)nc2ccccc2c1=O | 191 | 55.43 | 5.37 | 34.2 | tde | 35.1 | 415 | 70.5 | tde
Cn1c(N/N=C(/C=C/c2ccc(Br)cc2)c2ccccc2)nc2ccccc2c1=O | 218.71 | 65.57 | 3.87 | 40.3 | tde | 30.5 | 487 | 69.6 | tde
Cn1c(N/N=C(/C=C/c2ccc(Cl)cc2)c2ccccc2)nc2ccccc2c1=O | 284.2 | 125.86 | 2.51 | 1.05 | tde | 3.56 | 378 | 7.8 | tde
Cn1c(N2N=C(c3ccccc3)CC2c2ccccc2)nc2ccccc2c1=O (stereo unspecified) | 222.27 | 27 | 4.37 | 9.9 | tde | 9.46 | 410 | 25.2 | tde
COc1ccc(C2=NN(c3nc4ccccc4c(=O)n3C)C(c3cccs3)C2)cc1 (stereo unspecified) | 248.5 | 61.13 | 5.13 | 25.3 | tde | 440 | 15.2 | 16.3 | tde
C#CCN(C)Cc1ccccc1 [PARGYLINE] | – | – | – | 8.5 | – | – | – | 3.36 | –
